Positions count from the first letter of the chain named. Values belong to the molecule of their own block, whether it stands above or below them.
What was measured:
[1] = target: T1, human CNGA3 wild-type homomeric channels (Homo sapiens, UniProt Q16281); test: Inside-out patch clamp, homomeric CNGA3 wild type expressed in X. laevis oocytes; type: biochemical
T1 sequence (Q16281 1-694): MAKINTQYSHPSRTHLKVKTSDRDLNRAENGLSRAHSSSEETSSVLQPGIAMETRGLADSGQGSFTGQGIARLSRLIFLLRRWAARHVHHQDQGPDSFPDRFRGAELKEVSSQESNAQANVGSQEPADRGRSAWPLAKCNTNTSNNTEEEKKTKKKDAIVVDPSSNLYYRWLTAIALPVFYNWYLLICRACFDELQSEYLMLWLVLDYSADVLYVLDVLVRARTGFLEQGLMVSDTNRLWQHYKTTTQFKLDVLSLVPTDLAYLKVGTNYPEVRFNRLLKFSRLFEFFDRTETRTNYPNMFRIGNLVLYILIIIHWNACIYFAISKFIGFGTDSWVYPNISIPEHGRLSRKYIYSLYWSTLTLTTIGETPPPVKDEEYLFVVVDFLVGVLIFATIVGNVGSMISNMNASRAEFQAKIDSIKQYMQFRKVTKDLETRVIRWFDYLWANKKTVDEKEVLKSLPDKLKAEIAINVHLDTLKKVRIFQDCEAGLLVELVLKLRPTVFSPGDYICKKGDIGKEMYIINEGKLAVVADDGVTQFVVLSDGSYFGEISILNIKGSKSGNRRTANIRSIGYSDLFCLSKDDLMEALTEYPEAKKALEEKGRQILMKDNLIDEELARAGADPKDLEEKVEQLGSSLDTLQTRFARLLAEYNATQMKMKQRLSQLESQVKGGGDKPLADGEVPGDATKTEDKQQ

CNG channels = settings: ref Fodor et al., 1997; cited from earlier work
[2] = target: T2, CNGA3 P99L, A105P (PA-LP) channels (Homo sapiens, UniProt Q16281, A105P/P99L); test: Inside-out patch clamp, CNGA3 P99L, A105P; type: biochemical; settings: after PIP3 or PIP2 application
T2 sequence (Q16281 1-694 P99L/A105P): T1 sequence (Q16281 1-694) with P99L, A105P

[3] = target: T3, heteromeric CNGA3+CNGB3 channels (Homo sapiens, UniProt Q16281+Q9NQW8); test: Inside-out patch clamp, heteromeric CNGA3+CNGB3; type: biochemical
T3 sequence (Q16281 1-694): T1 sequence (Q16281 1-694)
T3 sequence (Q9NQW8 1-809): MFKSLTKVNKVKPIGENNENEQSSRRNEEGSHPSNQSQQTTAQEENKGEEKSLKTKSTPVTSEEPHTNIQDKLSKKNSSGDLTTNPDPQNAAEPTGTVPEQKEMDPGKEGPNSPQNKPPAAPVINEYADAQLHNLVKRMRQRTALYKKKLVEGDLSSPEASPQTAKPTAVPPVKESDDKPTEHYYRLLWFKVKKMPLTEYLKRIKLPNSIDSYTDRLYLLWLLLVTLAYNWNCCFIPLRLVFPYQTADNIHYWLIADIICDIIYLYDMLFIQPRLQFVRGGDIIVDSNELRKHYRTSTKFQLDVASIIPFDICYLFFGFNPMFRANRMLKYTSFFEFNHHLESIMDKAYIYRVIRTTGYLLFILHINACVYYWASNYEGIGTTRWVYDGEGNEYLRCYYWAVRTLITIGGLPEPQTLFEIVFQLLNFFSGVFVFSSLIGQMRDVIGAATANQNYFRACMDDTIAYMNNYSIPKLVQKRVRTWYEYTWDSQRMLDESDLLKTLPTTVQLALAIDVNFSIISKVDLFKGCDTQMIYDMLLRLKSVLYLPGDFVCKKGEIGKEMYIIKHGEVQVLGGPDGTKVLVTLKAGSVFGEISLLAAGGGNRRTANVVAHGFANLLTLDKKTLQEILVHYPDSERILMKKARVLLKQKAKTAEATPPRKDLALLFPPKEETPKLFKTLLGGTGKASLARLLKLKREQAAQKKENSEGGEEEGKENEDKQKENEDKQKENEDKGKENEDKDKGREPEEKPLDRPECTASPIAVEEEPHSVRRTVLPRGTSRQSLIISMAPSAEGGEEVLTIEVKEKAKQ

[4] = target: T4, A3-N7R-A,RR-QQ+B3 channels (Homo sapiens, UniProt Q16281+Q9NQW8, R101A/R103A/R643Q/R646Q/R72A/R75A/R81A/R82A/R86A); test: Inside-out patch clamp, A3-N7R-A,RR-QQ+B3; type: biochemical; settings: 10 µM PIP2 or 1 µM PIP3
T4 sequence (Q16281 1-694 R72A/R75A/R81A/R82A/R86A/R101A/R103A/R643Q/R646Q): T1 sequence (Q16281 1-694) with R72A, R75A, R81A, R82A, R86A, R101A, R103A, R643Q, R646Q
T4 sequence (Q9NQW8 1-809): T3 sequence (Q9NQW8 1-809)
Outline: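 Subunit cRNAs (~20 ng, B in excess over A) injected into stage IV Xenopus oocytes; inside-out patches 2–7 d later, 20–22°C, symmetric 130 mM NaCl, 0.2 mM EDTA, 3 mM Hepes pH 7.2. Heteromer formation checked by 25 µM l-cis-diltiazem with 1 mM cGMP. diC8 phosphoinositides applied intracellularly in phosphatase-inhibitor cocktail. cGMP dose–response at +80 mV, leak-subtracted, Hill fit before/after for K1/2; mean ± SEM.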

CNGA1 homomeric channels = CNGA1 homomeric channels (Bos taurus, UniProt Q00194); test: Inside-out patch clamp, homomeric CNGA1; type: biochemical, bovine; settings: PIP3 or PIP2 application
CNGA1 homomeric channels, sequence (Q00194 whole entry): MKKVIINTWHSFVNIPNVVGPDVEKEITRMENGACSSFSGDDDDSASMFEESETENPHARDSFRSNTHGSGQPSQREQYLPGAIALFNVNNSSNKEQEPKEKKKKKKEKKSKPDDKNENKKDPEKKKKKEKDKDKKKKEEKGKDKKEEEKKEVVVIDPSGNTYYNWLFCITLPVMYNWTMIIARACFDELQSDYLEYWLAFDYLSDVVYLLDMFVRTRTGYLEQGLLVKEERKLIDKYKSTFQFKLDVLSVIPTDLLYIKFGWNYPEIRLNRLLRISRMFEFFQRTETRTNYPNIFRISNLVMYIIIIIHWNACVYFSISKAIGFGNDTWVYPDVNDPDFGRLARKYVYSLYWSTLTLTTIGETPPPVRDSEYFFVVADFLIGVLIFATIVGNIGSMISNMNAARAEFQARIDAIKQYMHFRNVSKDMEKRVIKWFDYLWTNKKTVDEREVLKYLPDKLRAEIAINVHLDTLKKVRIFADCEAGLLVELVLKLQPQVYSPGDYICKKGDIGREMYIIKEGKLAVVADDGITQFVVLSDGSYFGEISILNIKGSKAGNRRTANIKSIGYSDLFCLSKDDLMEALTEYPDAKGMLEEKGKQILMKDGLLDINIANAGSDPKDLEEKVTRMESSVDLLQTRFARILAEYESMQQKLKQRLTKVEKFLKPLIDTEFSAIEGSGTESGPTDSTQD

[5] = mean, after 1 µM PIP3 or 10 µM PIP2
[6] = representative patch, after PIP3 or PIP2

Molecule: C=C1[C@@H](C)[C@H]2[C@H](Cc3ccccc3)NC(=O)[C@]23[C@H](OC(C)=O)/C=C/[C@@](C)(O)C(=O)[C@@H](C)C/C=C/[C@H]3[C@@H]1O [cyto D, cytochalasin D]
effect on cAMP efficacy ([1]; 10 µM cyto D applied to inside-out patches): decrease in cAMP efficacy

Molecule: CCCCNc1ccc(C(=O)OCCN(C)C)cc1 [tetracaine]
greater affinity for closed compared with open channels (CNG channels): ~1,000 fold

Hill coefficient h after phosphoinositide [2]: 1.7 | K1/2 cGMP after phosphoinositide [2]: 8.7 ± 0.4 µM | effect on currents elicited by 5 µM cGMP ([3]; 1 µM PIP3 or 10 µM PIP2): attenuated the currents | Imax cAMP/cGMP after phosphoinositide ([3]; after PIP2 or PIP3 application): 0.27 ± 0.02 | Hill coefficient h after phosphoinositide [3, 5]: 1.6 | K1/2 cGMP after phosphoinositide [3, 5]: 23.4 ± 1.8 µM | Hill coefficient h after phosphoinositide [3, 6]: 1.6 | K1/2 cGMP after phosphoinositide [3, 6]: 24.5 µM | Imax cGMP compared with initial values ([3]; saturating cGMP, after 1 µM PIP3 or 10 µM PIP2): 85.3 ± 3.7% | effect on maximal cGMP current ([1]; 1 mM cGMP): not significantly altered | K1/2 cAMP after phosphoinositide ([1]; apparent cAMP affinity after PIP3 or PIP2 application): 1.13 ± 0.04 mM | regulation of apparent cGMP affinity [4]: insensitive to regulation | effect on relative cAMP efficacy (CNGA1 homomeric channels): decreased relative cAMP efficacy
Molecule: phosphatidylinositol (4,5)-biphosphate [PIP2]

Molecule: poly-lysine
Imax cAMP/cGMP after poly-lysine ([1]; poly-lysine applied to control patches (no exogenous PIPn)): 0.10 ± 0.01

— article PMC3607822 (The Journal of General Physiology, 2013)
